In ChEMBL document CHEMBL4428077, “Synthesis and Biological Evaluation of N-((1-(4-(Sulfonyl)piperazin-1-yl)cycloalkyl)methyl)benzamide Inhibitors of Glycine Transporter-1” (J Med Chem, 2016):
Blank lines part the entries; values can stand above or below the molecule they belong to. The source made the active and inactive calls. No cut-off for these calls is given here.

Experiments:
[1] = Drug level in cynomolgus monkey plasma at 10 mg/kg, po measured at 3 hrs post dose by LC-MS/MS analysis; assay type: ADME, organism-based, Macaca fascicularis
[2] = Drug level in cynomolgus monkey plasma at 3 mg/kg, po measured at 12 hrs post dose by LC-MS/MS analysis; assay type: ADME, organism-based, Macaca fascicularis
[3] = Drug level in cynomolgus monkey CSF at 10 mg/kg, po measured at 24 hrs post dose by LC-MS/MS analysis; assay type: ADME, organism-based, Macaca fascicularis, Cerebrospinal fluid; details: read-out: Drug uptake
Procedure, shortened: (§1)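 Cynomolgus monkeys (n = 3/group) fitted with subcutaneous CSF ports were dosed orally at 0.4−15.7 μmol/kg in 5% Solutol plus 20% Captisol in 25 mM PBS, pH 2. CSF (about 0.30 mL) and blood were sampled predose and at 0.5, 1, 2, 3, 4, 8, 12 and 24 h. Quantitation limit 1.0 ng/mL; mean ± SD.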

[4] = Drug level in cynomolgus monkey CSF at 10 mg/kg, po measured at 8 hrs post dose by LC-MS/MS analysis; assay type: ADME, organism-based, Macaca fascicularis, Cerebrospinal fluid; details: read-out: Drug uptake; procedure, shortened: as §1
[5] = Drug level in cynomolgus monkey plasma at 3 mg/kg, po measured at 2 hrs post dose by LC-MS/MS analysis; assay type: ADME, organism-based, Macaca fascicularis
[6] = Drug level in cynomolgus monkey plasma at 10 mg/kg, po measured at 4 hrs post dose by LC-MS/MS analysis; assay type: ADME, organism-based, Macaca fascicularis
Cytochrome P450 2C9 = Cytochrome P450 2C9 (Homo sapiens, UniProt P11712); assay: Inhibition of CYP2C9 (unknown origin); assay type: ADME
[7] = Protein binding in human plasma; assay type: ADME, cell-free; details: read-out: PPB (converted)
[8] = Protein binding in monkey plasma; details: cynomolgus monkey, read-out: PPB (converted)
[9] = Volume of distribution at steady state in Sprague-Dawley rat at 10 mg/kg, po or 2 mg/kg, iv administered as single dose measured up to 24 hrs post dose by LC-MS/MS analysis; assay type: ADME, organism-based; details: in vivo, read-out: Vdss
Procedure, shortened: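 Groups of three drug-naive adult male Sprague–Dawley rats, single dose: IV 3.1 μmol/kg in 5% DMSO/10% Solutol in saline (5 mL/kg), or PO 15.7 μmol/kg in 5% Solutol/10% Captisol in 25 mM PBS adjusted to pH 2 with HCl. Plasma concentration–time data give the parameters; mean ± SD.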

[10] = Cmax in cynomolgus monkey plasma at 5 mg/kg, po by LC-MS/MS analysis; assay type: ADME, organism-based, Macaca fascicularis; set-up: dose 5 mg/kg, route oral
Procedure, shortened: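 Single-dose PK in female cynomolgus monkeys, n = 3 per group: 1.5 μmol/kg IV in 5% DMSO/10% Solutol in saline, pH 6.5 (2 mL/kg), or 7.8 μmol/kg PO in 5% Solutol in 20% Captisol, 25 mM PBS, pH 2 (5 mL/kg). Plasma parameters reported as mean ± SD.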

Cynomolgus monkey [11] = assay: In vivo inhibition of glycine transporter-1 in cynomolgus monkey assessed as CSF glycine level at 10 mg/kg, po measured up to 24 hrs post dose by LC-MS/MS analysis relative to control; assay type: functional, Macaca fascicularis; set-up: scale not given: the % may be the effect or the level left
Procedure, shortened: (§2)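 Cynomolgus monkeys, n = 3 per group, given oral doses of 0.4, 1.5, 4.7 or 15.7 μmol/kg. Vehicle was 5% Solutol / 20% Captisol in 25 mM PBS, pH 2. CSF (about 0.30 mL) was drawn through subcutaneous ports with a sterile Huber needle predose and at 0.5, 1, 2, 3, 4, 8, 12 and 24 h. Matched blood was taken at each time. Mean ± SD.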

[12] = Drug level in cynomolgus monkey CSF at 10 mg/kg, po measured at 2 hrs post dose by LC-MS/MS analysis; assay type: ADME, organism-based, Macaca fascicularis, Cerebrospinal fluid; details: read-out: Drug uptake; procedure, shortened: as §1
[13] = Drug level in cynomolgus monkey plasma at 3 mg/kg, po measured at 4 hrs post dose by LC-MS/MS analysis; assay type: ADME, organism-based, Macaca fascicularis
[14] = Drug level in cynomolgus monkey plasma at 3 mg/kg, po measured at 24 hrs post dose by LC-MS/MS analysis; assay type: ADME, organism-based, Macaca fascicularis
[15] = Drug level in cynomolgus monkey plasma at 10 mg/kg, po measured at 24 hrs post dose by LC-MS/MS analysis; assay type: ADME, organism-based, Macaca fascicularis
[16] = Oral bioavailability in Sprague-Dawley rat at 10 mg/kg administered as single dose measured up to 24 hrs post dose by LC-MS/MS analysis; assay type: ADME, organism-based; details: in vivo
Procedure, shortened: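 Male Sprague-Dawley rats, n = 3 per group. Dosing was 3.1 μmol/kg IV (5% DMSO / 10% Solutol in saline, 5 mL/kg) and 15.7 μmol/kg PO (5% Solutol / 10% Captisol in 25 mM PBS, pH 2). F = (AUC_INF,po × Dose_iv)/(AUC_INF,iv × Dose_po). Mean ± SD.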

Cynomolgus monkey [17] = assay: In vivo inhibition of glycine transporter-1 in po dosed cynomolgus monkey assessed as increase in CSF glycine level measured up to 24 hrs post dose by LC-MS/MS analysis; assay type: functional, Macaca fascicularis; procedure, shortened: as §2
Rattus norvegicus [18] = assay: In vivo inhibition of glycine transporter-1 in Sprague-Dawley rat assessed as increase in CSF glycine level at 1 to 10 mg/kg, po qd for 5 days; assay type: functional, organism-based
Procedure, shortened: (§3)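 Drug-naive Sprague-Dawley rats, n = 5 per group, dosed orally once daily for 5 days with vehicle or 1.6, 4.8 or 16.1 μmol/kg. Vehicle was 5% Solutol / 20% Captisol in 25 mM PBS, pH 2. Killed 2 h or 48 h after the last dose. CSF glycine was expressed as % of vehicle control (vehicle 2 h post last dose), mean ± SEM. Two-way ANOVA with Tukey test.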

[19] = Drug level in Sprague-Dawley rat CSF at 3 mg/kg, po qd for 5 days measured 2 hrs post last dose by LC-MS/MS analysis; assay type: ADME, organism-based, Cerebrospinal fluid; details: read-out: Drug uptake
Procedure, shortened: (§4)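 Drug-naive Sprague−Dawley rats (n = 5/group) were dosed orally once daily for 5 days in 5% Solutol plus 20% Captisol in 25 mM PBS, pH 2, and sacrificed 2 h after the last dose. Drug was measured in CSF, brain and plasma; mean ± SEM.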

[20] = Drug level in Sprague-Dawley rat CSF at 10 mg/kg, po qd for 5 days measured 2 hrs post last dose by LC-MS/MS analysis; assay type: ADME, organism-based, Cerebrospinal fluid; details: read-out: Drug uptake; procedure, shortened: as §4
[21] = Drug level in Sprague-Dawley rat CSF at 100 mg/kg, po measured 2 hrs post dose by LC-MS/MS analysis; assay type: ADME, organism-based, Cerebrospinal fluid; details: read-out: Drug uptake
Procedure, shortened: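 Drug-naive Sprague−Dawley rats (n = 4−5/group) were dosed orally once in 5% Solutol plus 20% Captisol in 25 mM PBS, pH 2, and euthanized 2 h later by CO₂. CSF was drawn from the cisterna magna. Drug was measured in CSF, brain and plasma; data as mean ± SEM.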

Rattus norvegicus [22] = assay: In vivo inhibition of glycine transporter-1 in Sprague-Dawley rat assessed as CSF glycine level at 10 mg/kg, po qd for 5 days measured 2 hrs post last dose by LC-MS/MS analysis relative to control; assay type: functional; set-up: scale not given: the % may be the effect or the level left; procedure, shortened: as §3
[23] = Drug level in Sprague-Dawley rat brain at 1 mg/kg, po qd for 5 days measured 2 hrs post last dose by LC-MS/MS analysis; assay type: ADME, organism-based; details: read-out: Drug uptake; procedure, shortened: as §4
[24] = Drug level in Sprague-Dawley rat CSF at 1 mg/kg, po qd for 5 days measured 2 hrs post last dose by LC-MS/MS analysis; assay type: ADME, organism-based, Cerebrospinal fluid; details: read-out: Drug uptake; procedure, shortened: as §4
Rattus norvegicus [25] = assay: In vivo inhibition of glycine transporter-1 in Sprague-Dawley rat assessed as CSF glycine level at 3 mg/kg, po qd for 5 days measured 2 hrs post last dose by LC-MS/MS analysis relative to control; assay type: functional; set-up: scale not given: the % may be the effect or the level left; procedure, shortened: as §3

Chain of Cytochrome P450 2C9 (P11712 whole entry): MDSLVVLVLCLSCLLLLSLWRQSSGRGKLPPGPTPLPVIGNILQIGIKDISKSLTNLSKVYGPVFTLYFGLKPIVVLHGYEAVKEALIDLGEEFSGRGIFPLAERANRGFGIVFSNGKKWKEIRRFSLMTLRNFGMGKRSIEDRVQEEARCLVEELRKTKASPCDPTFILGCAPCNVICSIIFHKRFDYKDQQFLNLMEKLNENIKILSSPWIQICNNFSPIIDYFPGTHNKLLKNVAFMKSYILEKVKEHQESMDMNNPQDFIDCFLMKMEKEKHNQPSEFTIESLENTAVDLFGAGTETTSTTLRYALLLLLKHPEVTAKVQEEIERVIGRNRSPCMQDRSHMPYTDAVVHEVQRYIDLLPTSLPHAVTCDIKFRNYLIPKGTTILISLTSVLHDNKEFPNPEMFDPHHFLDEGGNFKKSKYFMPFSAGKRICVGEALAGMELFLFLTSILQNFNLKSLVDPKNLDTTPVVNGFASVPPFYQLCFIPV

- concentration at 3 h [1]: 205 ng/mL
- concentration at 12 h [2]: < 1 ng/mL
- concentration at 24 h [3]: 1.2 ng/mL
- concentration at 8 h [4]: 7.6 ng/mL
- concentration at 2 h [5]: 3.6 ng/mL
- concentration at 4 h [6]: 224 ng/mL
- IC50 (Cytochrome P450 2C9): > 7.2 µM
- fraction unbound [7]: 0.12
- fraction unbound [8]: 0.19
- Vd [9]: 1.75 L/kg
- Cmax [10]: 105 ng/mL
- concentration at 2 h [12]: 11.3 ng/mL
- concentration at 4 h [13]: 3.7 ng/mL
- concentration at 24 h [14]: < 1 ng/mL
- concentration at 24 h [15]: 10.3 ng/mL
- bioavailability [16]: 27.2%
Compound: CC(NC(=O)c1ccc(C(F)(F)F)cc1Cl)C1(N2CCN(S(=O)(=O)c3cn(C)nn3)CC2)CCC(F)(F)CC1.Cl (single isomer, unassigned; (+))
- Activity (Cynomolgus monkey [11]): >300%
- ED200 (Cynomolgus monkey [17]): 4.7 to 15.7 µmol/kg

- concentration at 2 h [19]: 1.1 nM
- concentration at 2 h [20]: 1.9 nM
- concentration at 2 h [21]: 7.6 nM
- concentration at 2 h [23]: 21 nM
- concentration at 2 h [24]: 1 nM
Compound: Cl.Cn1cc(S(=O)(=O)N2CCN(C3(CNC(=O)c4ccc(C(F)(F)F)cc4Cl)CCC(F)(F)CC3)CC2)nn1
- inhibition (Rattus norvegicus [18]): Active
- Activity (Rattus norvegicus [22]): 315%
- Activity (Rattus norvegicus [25]): 266.3%
